CHRM4 PAM: human M4 muscarinic receptor positive allosteric modulators, primary screen, CHO-K1 cells, Fluo-8 calcium fluorescence; Muscarinic acetylcholine receptor M4 (Homo sapiens), P08173; CHO-K1 hM4/Gqi5, ACh EC20; 0% = ACh EC20, 100% = maximal ACh; activation, % at 3 µM; 360,000 tested, 0.4% active; AID 624126, 2012;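 active = activation above its plate's cutoff, the mean activation of sample wells plus 3 SD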
M5 PAM: human M5 muscarinic receptor positive allosteric modulators, primary screen, CHO-K1 cells, Fluo-8 calcium fluorescence. 360,000 tested, 0.3% active. activation, % at 3 µM. AID 624038, 2012. CHO-K1 hM5, ACh EC20 PAM; 0% = ACh EC20, 100% = ACh EC100;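 active = activation above the run cutoff, the mean activation of all test compounds plus 3 SD, cut at about 18% in these data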
Target sequence (P08912 whole entry, looked up): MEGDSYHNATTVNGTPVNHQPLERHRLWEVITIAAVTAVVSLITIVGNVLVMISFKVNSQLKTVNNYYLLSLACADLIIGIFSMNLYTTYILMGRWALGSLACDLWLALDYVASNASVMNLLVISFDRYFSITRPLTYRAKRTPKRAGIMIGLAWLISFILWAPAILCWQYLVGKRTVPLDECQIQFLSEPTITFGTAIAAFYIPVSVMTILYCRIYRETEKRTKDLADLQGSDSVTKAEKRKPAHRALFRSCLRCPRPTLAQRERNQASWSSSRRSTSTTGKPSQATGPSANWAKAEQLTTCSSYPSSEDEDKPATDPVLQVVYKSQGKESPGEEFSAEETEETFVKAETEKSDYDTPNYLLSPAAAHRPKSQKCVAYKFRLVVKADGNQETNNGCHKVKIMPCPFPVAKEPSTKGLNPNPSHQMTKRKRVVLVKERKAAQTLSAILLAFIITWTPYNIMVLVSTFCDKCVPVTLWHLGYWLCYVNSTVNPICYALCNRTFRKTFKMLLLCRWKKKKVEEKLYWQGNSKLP
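Assay system – human M5 receptor in CHO-K1 cells · Read-out – % activation, ACh-normalized · Technique – Fluo-8 calcium fluorescence · Dosing – single-point, 3 µM nominal · Incubation – Fluo-8 loading 80 min at 37 °C plus 30 min room temperature · Repeats – singlicate, one well per test compound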
CHRM5 antagonist: human M5 muscarinic receptor antagonists, primary screen, CHO cells, Fluo-8 calcium fluorescence; Muscarinic acetylcholine receptor M5 (Homo sapiens), P08912; CHO-hM5 cells, ACh EC80; inhibition, % at 3 µM; 360,000 tested, 0.59% active; AID 624040, 2012;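 active = inhibition above a per-plate cutoff, the mean of that plate's test compounds plus 3 SD, cut at about 27% in these data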;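 note: 0% = acetylcholine EC80 with DMSO and 100% = DMSO without agonist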
M4 ag: human M4 muscarinic receptor agonists, primary screen, CHO-K1 cells, Fluo-8 calcium fluorescence; Muscarinic acetylcholine receptor M4 (Homo sapiens), P08173; CHO-K1 hM4/Gqi5; vehicle 0%, full acetylcholine response 100%; activation, % at 3 µM; 360,000 tested, 0.14% active; AID 624127, 2012;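 active = activation above the run mean over all test wells plus 3 SD, cut at about 32% in these data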;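 note: peak over basal fluorescence ratio per well then scaled between controls; 0% = DMSO wells and 100% = acetylcholine at EC100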
CHRM5 agonist: human M5 muscarinic receptor agonists, primary screen, CHO-K1 cells, Fluo-8 calcium fluorescence | Muscarinic acetylcholine receptor M5 (Homo sapiens), P08912 | CHO-K1 hM5 cells; 0% DMSO wells, 100% maximal acetylcholine response | activation, % at 3 µM | 360,000 tested, 0.19% active;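 active = activation above the run's mean over test compounds plus 3 SD, cut at about 23% in these data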;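 note: signal is peak over basal fluorescence ratio across the kinetic read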
M4 antag: human M4 muscarinic receptor antagonists, primary screen, CHO cells, Fluo-8 calcium fluorescence; AID 624125, 2012; inhibition, % at 3 µM; 360,000 tested, 0.73% active; Muscarinic acetylcholine receptor M4 (Homo sapiens), P08173; CHO-hM4 cells, ACh EC80;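 active = inhibition above its plate's cutoff, the mean inhibition of sample wells plus 3 SD, cut at about 27% in these data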;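 note: 0% = acetylcholine EC80 with DMSO and 100% = DMSO without agonist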
* = called active by the depositor. Shown are actives, neighbours in structure and some others; about 1.8% of the full set was active somewhere.

Screening CCOc1ccc(CN(C)C(C)C(=O)NCCc2ccc(F)cc2)cc1 (stereo unspecified) returned CHRM4 PAM -4.1, M5 PAM -6.6, CHRM5 antagonist 12.7, M4 ag 0.7, CHRM5 agonist -5.5 and M4 antag 9.6.
`O=C(COC(=O)COc1ccccc1)Nc1ccc(Br)cc1Br` gave CHRM4 PAM 1.4, M5 PAM 2.7, CHRM5 antagonist 12.1, M4 ag 0.0, CHRM5 agonist 1.6 and M4 antag 5.7.
`CC(=O)c1c(C)n(CC(=O)NCc2ccc3c(c2)OCO3)c2ccccc12` gave CHRM4 PAM -7.6, M5 PAM -18.0, CHRM5 antagonist 28.8*, M4 ag 13.5, CHRM5 agonist 0.7 and M4 antag 10.1.
For COC(=O)c1cc2c(ccn2-c2ccc(F)cc2)n1CC(C)C the results were CHRM4 PAM 16.6*, M5 PAM 18.9*, CHRM5 antagonist -5.7, M4 ag 1.9, CHRM5 agonist 10.9 and M4 antag -15.9.
`C[C@H]1CN([C@@H](C)CO)S(=O)(=O)c2ccc(Br)cc2O[C@H]1CN(C)C(=O)Cc1ccccn1` gave CHRM4 PAM 8.9, M5 PAM -1.9, CHRM5 antagonist -8.8, M4 ag 1.6, CHRM5 agonist 1.9 and M4 antag -13.9.
COc1ccc(NC(=O)c2c(Nc3ccccc3)sc(C(=O)c3ccc(F)cc3)c2N)cc1 was read as CHRM4 PAM -13.9, M5 PAM -14.7, CHRM5 antagonist 28.0*, M4 ag 14.0, CHRM5 agonist 3.9 and M4 antag 13.3.
Screening COc1ccc(CCNC(=O)c2ccc3c(c2)N(Cc2ccc(C)cc2)CCS3)cc1OC returned CHRM4 PAM -8.5, M5 PAM -15.6, CHRM5 antagonist 39.1*, M4 ag 5.4, CHRM5 agonist -8.5 and M4 antag 5.8.
Screening CC1(C)Cc2c(ccc3ccccc23)C(c2cc3ccccc3oc2=O)=N1 returned CHRM4 PAM 6.1, M5 PAM 13.1, CHRM5 antagonist 14.3, M4 ag -3.1, CHRM5 agonist 26.7* and M4 antag -0.3.
Screening CC#CC[N+](C)(C)CCCCCCCC returned CHRM4 PAM -5.5, M5 PAM -1.6, CHRM5 antagonist 1.0, M4 ag -0.2, CHRM5 agonist -14.8 and M4 antag 12.2.
Screening CC(C)(C)OC(=O)CNC(=O)c1[nH]cnc1C(=O)NCCCCCN returned CHRM4 PAM -2.4, M5 PAM -10.7, CHRM5 antagonist 19.2, M4 ag 0.0, CHRM5 agonist 1.4 and M4 antag 7.2.
Screening O=C(C1CC=CCC1)N1CCCCCC1 (stereo unspecified) returned CHRM4 PAM -4.2, M5 PAM -8.8, CHRM5 antagonist 21.9, M4 ag 0.4, CHRM5 agonist -2.0 and M4 antag -2.9.
Screening O=C(CN1CCCCC1)NC(=O)NC1CCCCC1 returned CHRM4 PAM 0.4, M5 PAM -17.2, CHRM5 antagonist 55.1*, M4 ag 0.8, CHRM5 agonist -4.6 and M4 antag 12.4.
Screening Cc1sc2ncnc(NS(=O)(=O)c3ccc(Cl)cc3)c2c1C returned CHRM4 PAM 6.1, M5 PAM 3.6, CHRM5 antagonist 9.3, M4 ag 3.2, CHRM5 agonist 3.0 and M4 antag -4.8.
Screening COc1ccccc1-n1c(C)nc2cc(C(=O)O)ccc21 returned CHRM4 PAM 13.5, M5 PAM 18.8*, CHRM5 antagonist 4.9, M4 ag 1.2, CHRM5 agonist 1.4 and M4 antag 19.2.

Source: PubChem
